# Source: ChEMBL document CHEMBL4382264, “Melanogenesis-Inhibitory and Cytotoxic Activities of Triterpene Glycoside Constituents from the Bark of Albizia procera” (J Nat Prod, 2018)
# The source made the active and inactive calls. The rule behind the calls is not given here.
# Columns and labels:
# [1] = tested on: B16-F10; experiment: Inhibition of alpha-MSH-stimulated melanogenesis in mouse B16F10 cells assessed as melanin content at 10 uM measured after 48 hrs relative to control; type: functional; design: scale not given: the % may be the effect or the level left
# In short: (§1)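 B16F10 cells treated with test sample plus 0.10 μM α-MSH for 48 h. Melanin solubilized in 2 N NaOH–10% DMSO and read at 405 nm. Expressed as % of DMSO-treated cells (DMSO 2 μL·mL−1). Mean ± SD, n = 3.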
# [2] = tested on: B16-F10; experiment: Inhibition of alpha-MSH-stimulated melanogenesis in mouse B16F10 cells assessed as melanin content at 100 uM measured after 48 hrs relative to control; type: functional; design: scale not given: the % may be the effect or the level left; in short: as §1
# [3] = Cytotoxicity against non-stimulated mouse B16F10 cells assessed as cell viability at 10 uM relative to control; type: cell-based, B16-F10; settings: read-out: Activity
# In short: (§2)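 B16 melanoma cells tested for viability at 10 or 100 μM. Absorbance read at 570 nm (test) minus 630 nm (reference). Expressed as % of DMSO control (DMSO 2 μL·mL−1). Mean ± SD, n = 3.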
# [4] = Cytotoxicity against non-stimulated mouse B16F10 cells assessed as cell viability at 100 uM relative to control; type: cell-based, B16-F10; settings: read-out: Activity; in short: as §2
# [5] = tested on: B16-F10; experiment: Selectivity index, ratio of compound effect for cytotoxicity against non-stimulated mouse B16F10 cells assessed as cell viability at 10 uM to compound effect for inhibition of alpha-MSH-stimulated melanogenesis in mouse B16F10 cells assessed as melanin content at 10 uM
# [6] = tested on: B16-F10; experiment: Selectivity index, ratio of compound effect for cytotoxicity against non-stimulated mouse B16F10 cells assessed as cell viability at 100 uM to compound effect for inhibition of alpha-MSH-stimulated melanogenesis in mouse B16F10 cells assessed as melanin content at 100 uM
# [7] = tested on: HL-60; experiment: Cytotoxicity against human HL60 cells assessed as reduction in cell viability after 48 hrs by MTT assay; type: functional, cell-based; settings: HL-60, 48 h
# In short: (§3)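 Cells exposed to compounds from 1 × 10−4 to 1 × 10−6 M for 48 h. Viability read by MTT. IC50 derived from five concentrations, each run in triplicate.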
# [8] = tested on: AZ-521 cell line; experiment: Cytotoxicity against human AZ-521 cells assessed as reduction in cell viability after 48 hrs by MTT assay; type: functional, cell-based; settings: AZ-521, 48 h; in short: as §3
# [9] = tested on: SK-BR-3; experiment: Cytotoxicity against human SKBR3 cells assessed as reduction in cell viability after 48 hrs by MTT assay; type: functional, cell-based; settings: SK-BR-3, 48 h; in short: as §3
# [10] = tested on: A549; experiment: Cytotoxicity against human A549 cells assessed as reduction in cell viability after 48 hrs by MTT assay; type: functional, cell-based; settings: A549, 48 h; in short: as §3
# [11] = tested on: WI-38; experiment: Cytotoxicity against human WI38 cells assessed as reduction in cell viability after 48 hrs by MTT assay; type: cell-based; settings: WI-38, 48 h; in short: as §3
# [12] = Selectivity index, ratio of IC50 for human […] cells to IC50 for human A549 cells
# In short: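 Selectivity index equals the IC50 against WI38 normal cells divided by the IC50 against A549 cells.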
# [13] = tested on: HL-60; experiment: Induction of apoptosis in human HL60 cells assessed as early apoptotic cells at 3 uM after 24 hrs by Annexin V-FITC/propidium iodide staining based flow cytometry (reference value: 2.4%); type: functional
# In short: (§4)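 HL60 cells cultured with 3.0 μM for 0, 24 and 48 h. Cells stained with annexin V-FITC and propidium iodide and analyzed by flow cytometry for early and late apoptotic fractions. Mean of three experiments, compared against an untreated negative control.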
# [14] = tested on: HL-60; experiment: Induction of apoptosis in human HL60 cells assessed as cell shrinkage at 0.3 to 3 uM after 24 hrs by Hoechst 33342 staining based fluorescence microscopic analysis; type: functional; settings: 1 to 3 uM, in the assay text read “1 to 3 uM” for “0.3 to 3 uM”
# In short: (§5)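 HL60 cells treated for 24 h, fixed in 4% paraformaldehyde, and nuclei stained with Hoechst 33342. Cell shrinkage, nuclear fragmentation and chromatin condensation scored by fluorescence microscopy.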
# [15] = tested on: HL-60; experiment: Induction of apoptosis in human HL60 cells assessed as fragmentation of nuclei at 1 to 3 uM after 24 hrs by Hoechst 33342 staining based fluorescence microscopic analysis; type: functional, cell-based; in short: as §5
# [16] = tested on: HL-60; experiment: Induction of apoptosis in human HL60 cells assessed as chromatin condensation at 1 to 3 uM after 24 hrs by Hoechst 33342 staining based fluorescence microscopic analysis; type: functional, cell-based; in short: as §5
# [17] = tested on: HL-60; experiment: Induction of apoptosis in human HL60 cells assessed as late apoptotic cells at 3 uM after 24 hrs by Annexin V-FITC/propidium iodide staining based flow cytometry (reference value: 3%); type: functional; in short: as §4
# [18] = tested on: HL-60; experiment: Induction of apoptosis in human HL60 cells assessed as early apoptotic cells at 3 uM after 48 hrs by Annexin V-FITC/propidium iodide staining based flow cytometry (reference value: 0.8%); type: functional; in short: as §4
# [19] = tested on: HL-60; experiment: Induction of apoptosis in human HL60 cells assessed as late apoptotic cells at 3 uM after 48 hrs by Annexin V-FITC/propidium iodide staining based flow cytometry (reference value: 1.9%); type: functional; in short: as §4
# [20] = tested on: HL-60; experiment: Induction of apoptosis in human HL60 cells assessed as increase in cleaved caspase-3 expression at 3 uM after 24 to 48 hrs by Western blot analysis; type: functional, cell-based
# In short: (§6)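 HL60 cells treated with 3.0 μM for 24 and 48 h, then lysed in RIPA buffer. Total protein cleared by centrifugation and quantified by BCA. Procaspase and cleaved caspase-3, -8 and -9 levels assessed by Western blot.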
# [21] = tested on: HL-60; experiment: Induction of apoptosis in human HL60 cells assessed as increase in cleaved caspase-8 expression at 3 uM after 24 to 48 hrs by Western blot analysis; type: functional, cell-based; in short: as §6
# [22] = tested on: HL-60; experiment: Induction of apoptosis in human HL60 cells assessed as increase in cleaved caspase-9 expression at 3 uM after 24 to 48 hrs by Western blot analysis; type: functional, cell-based; in short: as §6
Compound,Activity [1] [%],Activity [2] [%],viability at 10 µM [3] [%],viability at 100 µM [4] [%],Ratio [5],Ratio [6],IC50 [7] [nM],IC50 [8] [nM],IC50 [9] [nM],IC50 [10] [nM],IC50 [11] [µM],Ratio IC50 [12],other results
C=C[C@@](C)(O)CC/C=C(\C)C(=O)O[C@H]1[C@H](O)[C@@H](O)[C@H](O[C@](C)(C=C)CCCC(C)C(=O)O[C@H]2C[C@]3(C(=O)O[C@@H]4O[C@H](CO)[C@@H](O)[C@H](O)[C@H]4O[C@@H]4O[C@@H](C)[C@H](O[C@@H]5O[C@@H](CO)[C@H](O)[C@H]5O)[C@@H](O[C@@H]5O[C@H](CO)[C@@H](O)[C@H](O)[C@H]5O)[C@H]4O)[C@H](O)C[C@]4(C)C(=CC[C@@H]5[C@@]6(C)CC[C@H](O[C@@H]7O[C@H](CO[C@@H]8OC[C@H](O)[C@H](O)[C@H]8O[C@@H]8OC[C@@H](O)[C@H](O)[C@H]8O)[C@@H](O)[C@H](O)[C@H]7O)C(C)(C)[C@@H]6CC[C@]54C)[C@@H]3CC2(C)C)O[C@@H]1C (stereo partly specified),86.2,80,107,104,0.81,0.77,900,1200,800,1000,8.3,8.2,–
C=C[C@@](C)(O)CC/C=C(\C)C(=O)O[C@H]1[C@H](O)[C@@H](O)[C@H](O[C@](C)(C=C)CCCC(C)C(=O)O[C@H]2C[C@]3(C(=O)O[C@@H]4O[C@H](CO)[C@@H](O)[C@H](O)[C@H]4O[C@@H]4O[C@@H](C)[C@H](O[C@@H]5O[C@@H](CO)[C@H](O)[C@H]5O)[C@@H](O[C@@H]5O[C@H](CO)[C@@H](O)[C@H](O)[C@H]5O)[C@H]4O)CC[C@]4(C)C(=CC[C@@H]5[C@@]6(C)CC[C@H](O[C@@H]7O[C@H](CO[C@@H]8OC[C@H](O)[C@H](O)[C@H]8O[C@@H]8OC[C@@H](O)[C@H](O)[C@H]8O)[C@@H](O)[C@H](O)[C@H]7O[C@@H]7O[C@H](CO)[C@@H](O)[C@H](O)[C@H]7O)C(C)(C)[C@@H]6CC[C@]54C)[C@@H]3CC2(C)C)O[C@@H]1C (stereo partly specified),89.2,75.2,110,102,0.81,0.74,500,400,1100,660,2.2,3.4,–
C=C[C@@](C)(O)CC/C=C(\C)C(=O)O[C@H]1[C@H](O)[C@@H](O)[C@H](O[C@](C)(C=C)CCCC(C)C(=O)O[C@H]2C[C@]3(C(=O)O[C@@H]4O[C@H](CO)[C@@H](O)[C@H](O)[C@H]4O[C@@H]4O[C@@H](C)[C@H](O[C@@H]5O[C@@H](CO)[C@H](O)[C@H]5O)[C@@H](O[C@@H]5O[C@H](CO)[C@@H](O)[C@H](O)[C@H]5O)[C@H]4O)[C@H](O)C[C@]4(C)C(=CC[C@@H]5[C@@]6(C)CC[C@H](O[C@@H]7O[C@H](CO[C@@H]8OC[C@H](O)[C@H](O)[C@H]8O[C@@H]8OC[C@@H](O)[C@H](O)[C@H]8O)[C@@H](O)[C@H](O)[C@H]7O[C@@H]7O[C@H](CO)[C@@H](O)[C@H](O)[C@H]7O)C(C)(C)[C@@H]6CC[C@]54C)[C@@H]3CC2(C)C)O[C@@H]1C (stereo partly specified),80.9,50.7,103,100,0.78,0.51,300,500,1300,300,5.1,16.9,Activity [13]: 19%; Activity [14]: Active; Activity [15]: Active; Activity [16]: Active; Activity [17]: 22.7%; Activity [18]: 38.2%; Activity [19]: 42.2%; Activity [20]: Active; Activity [21]: Active; Activity [22]: Active
C=C[C@@](C)(O)CC/C=C(\C)C(=O)O[C@H]1[C@H](O)[C@@H](O)[C@H](O[C@](C)(C=C)CCCC(C)C(=O)O[C@H]2C[C@]3(C(=O)O[C@@H]4O[C@H](CO)[C@@H](O)[C@H](O)[C@H]4O[C@@H]4O[C@@H](C)[C@H](O[C@@H]5O[C@@H](CO)[C@H](O)[C@H]5O)[C@@H](O[C@@H]5O[C@H](CO)[C@@H](O)[C@H](O)[C@H]5O)[C@H]4O)CC[C@]4(C)C(=CC[C@@H]5[C@@]6(C)CC[C@H](O[C@@H]7O[C@H](CO[C@@H]8O[C@H](C)[C@H](O)[C@H](O)[C@H]8O[C@@H]8OC[C@@H](O)[C@H](O)[C@H]8O)[C@@H](O)[C@H](O)[C@H]7O)C(C)(C)[C@@H]6CC[C@]54C)[C@@H]3CC2(C)C)O[C@@H]1C (stereo partly specified),74.3,42.5,107,102,0.69,0.42,900,1700,400,1300,2.5,1.8,–
C=C[C@@](C)(O)CC/C=C(\C)C(=O)O[C@H]1[C@H](O)[C@@H](O)[C@H](O[C@](C)(C=C)CCCC(C)C(=O)O[C@H]2C[C@]3(C(=O)O[C@@H]4O[C@H](CO)[C@@H](O)[C@H](O)[C@H]4O[C@@H]4O[C@@H](C)[C@H](O[C@@H]5O[C@@H](CO)[C@H](O)[C@H]5O)[C@@H](O[C@@H]5O[C@H](CO)[C@@H](O)[C@H](O)[C@H]5O)[C@H]4O)CC[C@]4(C)C(=CC[C@@H]5[C@@]6(C)CC[C@H](O[C@@H]7O[C@H](CO[C@@H]8O[C@H](C)[C@H](O)[C@H](O)[C@H]8O[C@@H]8OC[C@@H](O)[C@H](O)[C@H]8O)[C@@H](O)[C@H](O)[C@H]7O[C@@H]7O[C@H](CO)[C@@H](O)[C@H](O)[C@H]7O)C(C)(C)[C@@H]6CC[C@]54C)[C@@H]3CC2(C)C)O[C@@H]1C (stereo partly specified),86.5,79.6,110,104,0.79,0.77,600,600,2600,1800,4.8,2.7,–
OC[C@H]1O[C@@H](Oc2ccc(O)cc2)[C@H](O)[C@@H](O)[C@@H]1O [ARBUTIN],92.7,81.5,102,101,0.91,0.81,–,–,–,–,–,–,–
